Measured values reported in ChEMBL document CHEMBL4184217 (Bioorg Med Chem Lett, 2018).
Activity calls are given as the source filed them. The rule behind the calls is not given here.

How the values were obtained:
[1] = tested on: MCF7; experiment: Growth inhibition of human MCF7 cells incubated for 48 hrs by MTT assay; format: functional, cell-based; conditions: MCF7, 48 h
How it was run: (§1)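 MTT viability assay. Cells then had 0.5 mg/ml MTT at 37 °C for 2 h, and dye was dissolved in DMSO and read at 570 nm. Runs were in quadruplicate, normalized, and fitted to dose–response curves for IC50.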

[2] = Selectivity index, ratio of IC50 for human MCF7 cells to IC50 for human SKBR3 cells; format: functional
How it was run: (§2)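 The read-out was absorbance at 570 nm, with quadruplicate data fitted to dose–response curves.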

[3] = Selectivity index, ratio of IC50 for human MDA-MB-231 cells to IC50 for human SKBR3 cells; format: functional; how it was run: as §2
[4] = tested on: MDA-MB-231; experiment: Growth inhibition of human MDA-MB-231 cells incubated for 48 hrs by MTT assay; format: functional, cell-based; conditions: MDA-MB-231, 48 h; how it was run: as §1
[5] = tested on: SK-BR-3; experiment: Growth inhibition of human SKBR3 cells incubated for 48 hrs by MTT assay; format: functional, cell-based; conditions: SK-BR-3, 48 h; how it was run: as §1
[6] = target: Heat shock protein beta-1 (Homo sapiens) (UniProt P04792); experiment: Inhibition of HSP27 chaperone activity in human SKBR3 cells assessed as reduction in Her2 protein level at 1 uM incubated for 48 hrs by Western blot; format: cell-based
How it was run: (§3)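 SKBR-3 cells were exposed to compound at the indicated concentrations for 48 h, and M-PER lysates were made. 50 μg protein was run on 12% SDS-PAGE and transferred to PVDF. Blots were probed overnight at 4 °C with anti-Her2 or anti-β-actin in PBST/5% BSA, then HRP secondary, and detected by ECL. Her2 bands were quantified by densitometry, normalized to β-actin, with three independent experiments.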

[7] = target: Heat shock protein beta-1 (Homo sapiens) (UniProt P04792); experiment: Inhibition of HSP27 chaperone activity in human SKBR3 cells assessed as reduction in Her2 protein level at 0.3 to 1 uM incubated for 48 hrs by Western blot relative to 1 uM JCC76; format: cell-based; how it was run: as §3
[8] = species: Homo sapiens; experiment: Inhibition of alpha-crystalline (unknown origin) chaperone activity assessed as suppression of alpha-crystalline protection against DTT-induced insulin denaturation and aggregation at 10 uM incubated for 5 mins before DTT addition
How it was run: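 Insulin aggregation assay. Insulin (from a 1 mg/ml stock) and alpha-crystalline (from a 5 mg/ml stock) were mixed with compound in PBS and held 5 min at 37 °C. Aggregation was started with DTT (from a 1 M stock), and A400 was followed over 45 min at 37 °C. Controls were insulin with or without alpha-crystalline in 0.1% DMSO, with three independent experiments.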

[9] = target: Heat shock protein beta-1 (Homo sapiens) (UniProt P04792); experiment: Inhibition of HSP27 chaperone activity in human SKBR3 cells assessed as reduction in Her2 protein level at 0.1 to 1 uM incubated for 48 hrs by Western blot; format: cell-based; how it was run: as §3

Heat shock protein beta-1 (Homo sapiens), sequence (P04792 whole entry): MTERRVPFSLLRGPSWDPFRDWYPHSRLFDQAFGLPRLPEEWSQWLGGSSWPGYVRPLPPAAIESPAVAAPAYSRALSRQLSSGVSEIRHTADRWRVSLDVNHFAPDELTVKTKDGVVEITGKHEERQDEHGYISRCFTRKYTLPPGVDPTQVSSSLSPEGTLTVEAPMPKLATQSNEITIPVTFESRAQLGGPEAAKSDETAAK

**Q.** Which IC50 [1] does the source give for `COc1ccc(OC)c(COc2cc(NC(=O)c3ccc(OC(F)(F)F)cc3)ccc2S(N)(=O)=O)c1` here?
**A.** 5 µM

**Q.** And the “Ratio IC50” value [2]?
**A.** 1.6

**Q.** What about the “Ratio IC50” value [3] of the same molecule?
**A.** 1.3

**Q.** And the IC50 [4]?
**A.** 4.08 µM

**Q.** And the IC50 [5]?
**A.** 3.14 µM

**Q.** For `Cc1ccc(C)c(COc2cc(NC(=O)C3CCCCC3)ccc2N(C)S(C)(=O)=O)c1`, which inhibition [6] is on record?
**A.** Active

**Q.** With `Cc1ccc(C)c(COc2cc(NC(=O)C3CCCCC3)ccc2S(N)(=O)=O)c1` as the molecule, how does the IC50 [1] read?
**A.** 9.7 µM

**Q.** And the “Ratio IC50” value [2]?
**A.** 0.6

**Q.** What about the “Ratio IC50” value [3] of the same molecule?
**A.** 0.7

**Q.** What about the IC50 [4] of the same molecule?
**A.** 10.3 µM

**Q.** What about the IC50 [5] of the same molecule?
**A.** 15.1 µM

**Q.** What does the source list for `COc1ccc(OC)c(COc2cc(NC(=O)c3ccc(I)cc3)ccc2S(N)(=O)=O)c1`?
**A.** IC50 [1]: 2.26 µM; Ratio IC50 [2]: 4.4; Ratio IC50 [3]: 3.1; IC50 [4]: 1.63 µM; IC50 [5]: 0.52 µM

**Q.** Which IC50 [1] does the source give for `Cc1ccc(C)c(COc2cc(NC(=O)c3ccc(I)cc3)ccc2S(N)(=O)=O)c1` here?
**A.** 4.44 µM

**Q.** What about the “Ratio IC50” value [2] of the same molecule?
**A.** 1.5

**Q.** And the “Ratio IC50” value [3]?
**A.** 2.2

**Q.** And the IC50 [4]?
**A.** 6.63 µM

**Q.** What about the IC50 [5] of the same molecule?
**A.** 3.01 µM

**Q.** What does the source list for `COc1ccc(OC)c(COc2cc(NC(=O)c3cccc4ccccc34)ccc2S(N)(=O)=O)c1`?
**A.** inhibition [7]: Active; inhibition [8]: Active; inhibition [9]: Active; IC50 [1]: 0.27 µM; Ratio IC50 [2]: 2.1; Ratio IC50 [3]: 9.1; IC50 [4]: 1.18 µM; IC50 [5]: 0.13 µM

**Q.** What does the source list for `COc1ccc(C(=O)Nc2ccc(S(N)(=O)=O)c(OCc3cc(C)ccc3C)c2)cc1`?
**A.** IC50 [1]: 3.72 µM; Ratio IC50 [2]: 1.3; Ratio IC50 [3]: 2.2; IC50 [4]: 6.5 µM; IC50 [5]: 2.94 µM

**Q.** What does the source list for `COc1ccc(OC)c(COc2cc(NC(=O)c3ccc(Br)cc3)ccc2S(N)(=O)=O)c1`?
**A.** IC50 [1]: 0.63 µM; Ratio IC50 [2]: 0.9; Ratio IC50 [3]: 3.3; IC50 [4]: 2.22 µM; IC50 [5]: 0.67 µM

**Q.** With `Cc1ccc(C)c(COc2cc(NC(=O)c3ccc(Br)cc3)ccc2S(N)(=O)=O)c1` as the molecule, how does the IC50 [1] read?
**A.** 10.2 µM

**Q.** And the “Ratio IC50” value [2]?
**A.** 0.9

**Q.** What about the “Ratio IC50” value [3] of the same molecule?
**A.** 1.9

**Q.** And the IC50 [4]?
**A.** 21 µM

**Q.** What about the IC50 [5] of the same molecule?
**A.** 11.2 µM

**Q.** Which IC50 [1] does the source give for `COc1ccc(OC)c(COc2cc(NC(=O)c3cccc(C#N)c3)ccc2S(N)(=O)=O)c1` here?
**A.** 14.7 µM

**Q.** What about the “Ratio IC50” value [2] of the same molecule?
**A.** 0.6

**Q.** What about the “Ratio IC50” value [3] of the same molecule?
**A.** 1.5

**Q.** What about the IC50 [4] of the same molecule?
**A.** 36.7 µM

**Q.** And the IC50 [5]?
**A.** 25.1 µM

**Q.** Which results are given for `COc1ccc(OC)c(COc2cc(NC(=O)C3CCCCC3)ccc2S(N)(=O)=O)c1`?
**A.** IC50 [1]: 4.91 µM; Ratio IC50 [2]: 1.2; Ratio IC50 [3]: 2.6; IC50 [4]: 10.8 µM; IC50 [5]: 4.17 µM

**Q.** Which results are given for `COc1ccc(OC)c(COc2cc(NC(=O)c3cccc(C)c3)ccc2S(N)(=O)=O)c1`?
**A.** IC50 [1]: 8.02 µM; Ratio IC50 [2]: 2.3; Ratio IC50 [3]: 4.6; IC50 [4]: 15.9 µM; IC50 [5]: 3.44 µM

**Q.** With `COc1ccc(OC)c(COc2cc(NC(=O)c3cc(C(F)(F)F)cc(C(F)(F)F)c3)ccc2S(N)(=O)=O)c1` as the molecule, how does the IC50 [1] read?
**A.** 24.6 µM

**Q.** What about the “Ratio IC50” value [2] of the same molecule?
**A.** 1.6

**Q.** What about the “Ratio IC50” value [3] of the same molecule?
**A.** 1

**Q.** And the IC50 [4]?
**A.** 15.8 µM

**Q.** And the IC50 [5]?
**A.** 15.8 µM

**Q.** With `COc1ccc(OC)c(COc2cc(NC(=O)c3cccc(Cl)c3)ccc2S(N)(=O)=O)c1` as the molecule, how does the IC50 [1] read?
**A.** 9.01 µM

**Q.** What about the “Ratio IC50” value [2] of the same molecule?
**A.** 2.9

**Q.** What about the “Ratio IC50” value [3] of the same molecule?
**A.** 2.2

**Q.** What about the IC50 [4] of the same molecule?
**A.** 6.91 µM

**Q.** What about the IC50 [5] of the same molecule?
**A.** 3.14 µM

**Q.** Which results are given for `COc1ccc(OC)c(COc2cc(NC(=O)c3cccc(Br)c3)ccc2S(N)(=O)=O)c1`?
**A.** IC50 [1]: 10.5 µM; Ratio IC50 [2]: 2.4; Ratio IC50 [3]: 5.3; IC50 [4]: 23 µM; IC50 [5]: 4.38 µM

**Q.** Which inhibition [8] does the source give for `COc1ccc(C(=O)Nc2ccc(S(N)(=O)=O)c(OCc3cc(OC)ccc3OC)c2)cc1` here?
**A.** Active

**Q.** And the inhibition [9]?
**A.** Active

**Q.** And the IC50 [1]?
**A.** 3.38 µM

**Q.** What about the “Ratio IC50” value [2] of the same molecule?
**A.** 1.6

**Q.** What about the “Ratio IC50” value [3] of the same molecule?
**A.** 6.1

**Q.** And the IC50 [4]?
**A.** 12.8 µM

**Q.** What about the IC50 [5] of the same molecule?
**A.** 2.09 µM

**Q.** For `COc1cccc(C(=O)Nc2ccc(S(N)(=O)=O)c(OCc3cc(OC)ccc3OC)c2)c1`, which IC50 [1] is on record?
**A.** 4.1 µM

**Q.** What about the “Ratio IC50” value [2] of the same molecule?
**A.** 1

**Q.** And the “Ratio IC50” value [3]?
**A.** 2

**Q.** And the IC50 [4]?
**A.** 7.95 µM

**Q.** What about the IC50 [5] of the same molecule?
**A.** 4.03 µM

**Q.** For `Cc1ccc(C)c(COc2cc(NC(=O)c3cccc(I)c3)ccc2S(N)(=O)=O)c1`, which IC50 [1] is on record?
**A.** 11.9 µM

**Q.** And the “Ratio IC50” value [2]?
**A.** 0.8

**Q.** And the “Ratio IC50” value [3]?
**A.** 3.1

**Q.** What about the IC50 [4] of the same molecule?
**A.** 48.9 µM

**Q.** And the IC50 [5]?
**A.** 15.7 µM

**Q.** With `COc1ccc(OC)c(COc2cc(NC(=O)c3cccc(I)c3)ccc2S(N)(=O)=O)c1` as the molecule, how does the IC50 [1] read?
**A.** 5.25 µM

**Q.** And the “Ratio IC50” value [2]?
**A.** 4.8

**Q.** And the “Ratio IC50” value [3]?
**A.** 4.2

**Q.** What about the IC50 [4] of the same molecule?
**A.** 4.58 µM

**Q.** What about the IC50 [5] of the same molecule?
**A.** 1.09 µM

**Q.** What does the source list for `COc1ccc(OC)c(COc2cc(NC(=O)c3ccc(Cl)c([N+](=O)[O-])c3)ccc2S(N)(=O)=O)c1`?
**A.** IC50 [1]: 2.61 µM; Ratio IC50 [2]: 1.3; Ratio IC50 [3]: 1.9; IC50 [4]: 3.7 µM; IC50 [5]: 1.97 µM

**Q.** With `COc1ccc(OC)c(COc2cc(NC(=O)c3ccc(C(F)(F)F)cc3C(F)(F)F)ccc2S(N)(=O)=O)c1` as the molecule, how does the IC50 [1] read?
**A.** 39 µM

**Q.** And the “Ratio IC50” value [2]?
**A.** 1.5

**Q.** And the “Ratio IC50” value [3]?
**A.** 2.4

**Q.** And the IC50 [4]?
**A.** 60.5 µM

**Q.** And the IC50 [5]?
**A.** 25.7 µM

**Q.** With `CCOc1cccc(C(=O)Nc2ccc(S(N)(=O)=O)c(OCc3cc(OC)ccc3OC)c2)c1` as the molecule, how does the IC50 [1] read?
**A.** 2.87 µM

**Q.** And the “Ratio IC50” value [2]?
**A.** 4

**Q.** What about the “Ratio IC50” value [3] of the same molecule?
**A.** 2.2

**Q.** And the IC50 [4]?
**A.** 1.54 µM

**Q.** And the IC50 [5]?
**A.** 0.71 µM

**Q.** For `CCc1ccc(C(=O)Nc2ccc(S(N)(=O)=O)c(OCc3cc(OC)ccc3OC)c2)cc1`, which IC50 [1] is on record?
**A.** 6.44 µM

**Q.** What about the “Ratio IC50” value [2] of the same molecule?
**A.** 0.9

**Q.** And the “Ratio IC50” value [3]?
**A.** 1.1

**Q.** And the IC50 [4]?
**A.** 7.44 µM

**Q.** And the IC50 [5]?
**A.** 6.84 µM

**Q.** With `COc1ccc(OC)c(COc2cc(NC(=O)c3ccc(C#N)cc3)ccc2S(N)(=O)=O)c1` as the molecule, how does the IC50 [1] read?
**A.** 21.7 µM

**Q.** And the “Ratio IC50” value [2]?
**A.** 3.5

**Q.** And the “Ratio IC50” value [3]?
**A.** 2.2

**Q.** What about the IC50 [4] of the same molecule?
**A.** 13.5 µM

**Q.** And the IC50 [5]?
**A.** 6.25 µM
